This note sets out measurements from ChEMBL document CHEMBL3352690, “Synthesis and evaluation of arylpiperazines derivatives of 3,5-dioxo-(2H,4H)-1,2,4-triazine as 5-HT1AR ligands” (Bioorg Med Chem Lett, 2014).

Assay [1] addresses T1, 5-hydroxytryptamine receptor 1A (Homo sapiens, UniProt P08908).
T1 sequence (P08908 whole entry): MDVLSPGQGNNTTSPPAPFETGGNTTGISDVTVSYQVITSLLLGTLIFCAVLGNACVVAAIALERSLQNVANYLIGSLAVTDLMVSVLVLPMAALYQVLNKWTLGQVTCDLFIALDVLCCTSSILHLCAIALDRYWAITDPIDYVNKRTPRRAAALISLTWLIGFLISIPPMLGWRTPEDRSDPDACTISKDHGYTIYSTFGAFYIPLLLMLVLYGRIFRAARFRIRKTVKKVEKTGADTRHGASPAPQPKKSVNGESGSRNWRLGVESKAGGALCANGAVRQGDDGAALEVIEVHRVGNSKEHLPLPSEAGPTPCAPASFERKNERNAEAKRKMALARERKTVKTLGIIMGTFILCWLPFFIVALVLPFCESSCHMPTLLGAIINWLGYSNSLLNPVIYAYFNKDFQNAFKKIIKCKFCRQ
The experiment in a line: Displacement of [3H]8-OH-DPAT from 5HT1AR (unknown origin) by competition binding assay.

The target of assay [2] is T2, Adrenergic receptor alpha-1 (Homo sapiens, UniProt P35348+P25100+P35368).
T2 sequence (P35348 whole entry): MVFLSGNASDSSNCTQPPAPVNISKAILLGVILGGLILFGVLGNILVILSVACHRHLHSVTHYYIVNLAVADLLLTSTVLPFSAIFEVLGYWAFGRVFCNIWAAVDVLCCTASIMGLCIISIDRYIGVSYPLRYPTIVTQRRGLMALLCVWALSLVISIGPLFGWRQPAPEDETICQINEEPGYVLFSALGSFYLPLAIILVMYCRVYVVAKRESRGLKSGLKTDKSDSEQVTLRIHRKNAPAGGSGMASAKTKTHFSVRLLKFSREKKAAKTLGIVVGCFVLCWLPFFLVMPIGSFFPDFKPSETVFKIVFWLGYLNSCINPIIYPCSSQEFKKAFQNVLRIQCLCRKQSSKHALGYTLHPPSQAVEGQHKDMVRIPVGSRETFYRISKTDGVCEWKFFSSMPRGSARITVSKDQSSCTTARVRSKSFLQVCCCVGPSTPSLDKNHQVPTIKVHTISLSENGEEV
T2 sequence (P25100 whole entry): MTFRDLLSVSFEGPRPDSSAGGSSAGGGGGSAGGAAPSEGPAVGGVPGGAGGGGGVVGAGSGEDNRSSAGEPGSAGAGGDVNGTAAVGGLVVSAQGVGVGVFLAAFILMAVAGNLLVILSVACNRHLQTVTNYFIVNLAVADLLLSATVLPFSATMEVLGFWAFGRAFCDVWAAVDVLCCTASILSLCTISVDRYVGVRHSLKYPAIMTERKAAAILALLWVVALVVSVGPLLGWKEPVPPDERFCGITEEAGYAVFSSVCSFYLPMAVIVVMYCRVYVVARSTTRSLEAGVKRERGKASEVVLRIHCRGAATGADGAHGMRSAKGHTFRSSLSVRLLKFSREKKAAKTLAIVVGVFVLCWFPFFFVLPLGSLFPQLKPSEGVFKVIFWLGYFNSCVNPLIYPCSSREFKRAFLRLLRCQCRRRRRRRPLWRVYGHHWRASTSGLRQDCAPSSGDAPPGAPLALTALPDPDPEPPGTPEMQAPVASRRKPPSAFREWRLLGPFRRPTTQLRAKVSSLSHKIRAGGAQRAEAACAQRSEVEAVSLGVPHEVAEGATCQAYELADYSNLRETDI
T2 sequence (P35368 whole entry): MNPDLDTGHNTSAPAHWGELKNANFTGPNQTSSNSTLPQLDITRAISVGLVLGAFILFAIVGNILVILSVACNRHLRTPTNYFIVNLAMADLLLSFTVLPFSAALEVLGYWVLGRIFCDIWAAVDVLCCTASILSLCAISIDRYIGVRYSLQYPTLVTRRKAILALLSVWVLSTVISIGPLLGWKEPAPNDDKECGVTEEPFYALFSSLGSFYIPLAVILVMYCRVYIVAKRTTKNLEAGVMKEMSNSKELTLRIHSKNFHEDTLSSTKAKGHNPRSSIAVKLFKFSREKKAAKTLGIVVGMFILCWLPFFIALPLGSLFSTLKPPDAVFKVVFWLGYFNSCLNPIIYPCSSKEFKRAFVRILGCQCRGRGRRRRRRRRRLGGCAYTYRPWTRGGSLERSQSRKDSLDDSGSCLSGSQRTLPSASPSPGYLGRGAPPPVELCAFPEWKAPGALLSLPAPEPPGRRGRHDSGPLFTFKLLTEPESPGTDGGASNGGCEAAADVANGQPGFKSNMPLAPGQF
Put plainly: Displacement of [3H]-7-methoxyprazosin from alpha1 adrenergic receptor (unknown origin) by competition binding assay. The method, boiled down: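 Competition binding against [3H]-7-methoxyprazosin, with phentolamine as the reference compound.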
(In general: Displacement assays read how much labelled ligand stays bound in the presence of the test substance.)

The species entered for the next assay is Homo sapiens. The experiment in a line: Selectivity index, ratio of Ki for alpha1 adrenergic receptor (unknown origin) to Ki for 5HT1AR (unknown origin).
Assay [3] addresses T3, 5-hydroxytryptamine receptor 1A (Homo sapiens) (UniProt P08908).
T3 sequence (whole entry): T1 sequence (P08908 whole entry)
Put plainly: (§1) Agonist activity at human 5HT1AR expressed in CHO cells assessed as increase in [35S]GTPgammaS binding by liquid scintillation spectrometry. Type of assay: functional, cell-based. The method in brief: (§2)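 CHO-h5-HT1A cell membranes (30 μg) preincubated 5 min at room temperature with set concentrations of ligand in 20 mM HEPES pH 7.4, 3 mM MgCl2, 100 mM NaCl, 3 μM GDP. [35S]GTPγS (0.1 nM) then added, 60 min at room temperature. Stopped by rapid filtration through GF/B filters with three ice-cold 20 mM HEPES pH 7.4 washes. Bound radioactivity counted by liquid scintillation.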
For orientation: GTPγS is a poorly hydrolysed GTP analogue; its binding reports G protein activation.

Assay [4] has as its target T1, 5-hydroxytryptamine receptor 1A. The description is as §1. Type of assay: functional, cell-based. The method in brief: as §2
For assay [5], the target named is T3, 5-hydroxytryptamine receptor 1A (Homo sapiens). Put plainly: Agonist activity at human 5HT1AR expressed in CHO cells assessed as increase in [35S]GTPgammaS binding by liquid scintillation spectrometry relative to untreated control. The conditions noted are these: in the assay text read “relative to 5-HT” for “relative to untreated control”. Type of assay: functional, cell-based. The method, boiled down:
as §2

Each structure is given as a SMILES string.

As to `COc1ccc2cccc(N3CCN(CCCn4ncc(=O)n(C)c4=O)CC3)c2c1`, the values for the inhibition constant (Ki) in assay [1] and in assay [2] were 175 nM and > 10000 nM, respectively.

Turning to `Cn1c(=O)cnn(CCCCN2CCN(c3ccccc3O)CC2)c1=O`, the inhibition constant (Ki) (commonly a dissociation constant, usually derived from enzyme kinetics or from competition with a known ligand) was 1.7 nM in assay [1] and > 10000 nM in assay [2]. Besides, the Ratio Ki in the assay listed under Homo sapiens is > 10000.

Consider `COc1ccc(N2CCN(CCCCn3ncc(=O)n(C)c3=O)CC2)cc1`, for which the inhibitory constant (Ki) in assay [1] is 414 nM; in assay [2], > 10000 nM.

For `Cn1c(=O)cnn(CCCN2CCN(c3ccccc3F)CC2)c1=O`, the Ki is 250 nM in assay [1] and > 10000 nM in assay [2].

In the case of `CSc1ccccc1N1CCN(CCCCn2ncc(=O)n(C)c2=O)CC1`, the results for the inhibitory constant (Ki) in assay [1] and in assay [2] were 0.46 nM and 1.8 nM, respectively.

`Cn1c(=O)cnn(CCCCN2CCN(c3ncccc3F)CC2)c1=O`: in assay [3], the Activity entry is “Dose-dependent effect”. For the same compound, in assay [4], the EC50 (in general, the concentration that produces a half-maximal response) is 0.8 nM. In addition, the Ki was 1.2 nM in assay [1] and > 10000 nM in assay [2]. In assay [5], the maximal effect (Emax) (usually the size of the effect at its maximum, as opposed to the concentration needed) worked out at 80%.

Consider `Cn1c(=O)cnn(CCCCN2CCN(c3c(Br)cccc3C#N)CC2)c1=O`, for which the Ki is 28 nM in assay [1] and 450 nM in assay [2].

In the case of `Cn1c(=O)cnn(CCCCN2CCN(c3ncccn3)CC2)c1=O` [EPTAPIRONE], the Ki in assay [1] is 175 nM; in assay [2], > 10000 nM.

Turning to `Cn1c(=O)cnn(CCCCN2CCN(c3ccccc3C#N)CC2)c1=O`, the Ki in assay [1] stood at 0.835 nM; in assay [2], 7.3 nM.

Regarding `Cn1c(=O)cnn(CCCCN2CCN(c3cccc(Br)n3)CC2)c1=O`, the inhibition constant Ki in assay [1] was 1.4 nM; in assay [2], > 10000 nM.

`Cn1c(=O)cnn(CCCCN2CCN(c3ccc(F)cn3)CC2)c1=O`: the inhibition constant Ki was 68 nM in assay [1] and > 10000 nM in assay [2].

`Cn1c(=O)cnn(CCCCN2CCN(c3cccc4ccc(O)cc34)CC2)c1=O`: the Ki in assay [1] turned out to be 0.44 nM; in assay [2], 24.5 nM.

In the case of `COc1ccccc1N1CCN(CCCCCn2ncc(=O)n(C)c2=O)CC1`, the inhibition constant (Ki) in assay [1] is 150 nM; in assay [2], > 10000 nM.

As for `COc1ccc(N2CCN(CCCCn3ncc(=O)n(C)c3=O)CC2)c(C#N)c1`, the Ki is 215 nM in assay [1] and 380 nM in assay [2].

On to `CCOc1ccccc1N1CCN(CCCCn2ncc(=O)n(C)c2=O)CC1`, for which the inhibitory constant (Ki) in assay [1] is 0.66 nM; in assay [2], 1.8 nM.

As to `Cn1c(=O)cnn(CCCCN2CCN(c3ccccc3S)CC2)c1=O`, the inhibition constant Ki is 8 nM in assay [1] and > 10000 nM in assay [2].

In the case of `COc1ccccc1N1CCN(CCn2ncc(=O)n(C)c2=O)CC1`, the figures for the inhibition constant Ki in assay [1] and in assay [2] were 240 nM and > 10000 nM, respectively.

Turning to `Cn1c(=O)cnn(CCCN2CCN(c3ccccc3)CC2)c1=O`, the Ki was 350 nM in assay [1] and > 10000 nM in assay [2].

In the case of `COc1ccccc1N1CCN(CCCn2ncc(=O)n(C)c2=O)CC1`, the figures for the Ki in assay [1] and in assay [2] were 180 nM and > 10000 nM, respectively.

Consider `CN(C)c1ccccc1N1CCN(CCCCn2ncc(=O)n(C)c2=O)CC1`, for which the Ki in assay [1] turned out to be 180 nM; in assay [2], 350 nM.

Turning to `Cn1c(=O)cnn(CCCCN2CCN(c3ccc(I)cc3)CC2)c1=O`, the figures for the Ki in assay [1] and in assay [2] were 58.8 nM and 103 nM, respectively.

For `Cn1c(=O)cnn(CCCCN2CCN(c3ccccc3OCCCF)CC2)c1=O`, the Ki worked out at 0.8 nM in assay [1] and 280 nM in assay [2]. The Ratio Ki in the assay filed under Homo sapiens is 42.

Consider `Cn1c(=O)cnn(CCCCN2CCN(c3ccccc3F)CC2)c1=O`, for which the Ki in assay [1] worked out at 1.89 nM; in assay [2], 9.73 nM.

As for `Cn1c(=O)cnn(CCCCN2CCN(c3cccc(F)n3)CC2)c1=O`, the Activity entry in assay [3] is “Dose-dependent effect”. Besides, in assay [4], the EC50 amounted to 0.2 nM. Besides, the Ki is 0.2 nM in assay [1] and > 10000 nM in assay [2]. Further, the Emax in assay [5] turned out to be 95%.

Take `COc1ccc(N2CCN(CCCCn3ncc(=O)n(C)c3=O)CC2)c(OC)c1`: the inhibition constant Ki in assay [1] was 190 nM; in assay [2], > 10000 nM.

For the compound `CCOc1ccc2cccc(N3CCN(CCCCn4ncc(=O)n(C)c4=O)CC3)c2c1`, the values for the Ki in assay [1] and in assay [2] were 2.1 nM and 48 nM, respectively.

For `CNc1ccccc1N1CCN(CCCCn2ncc(=O)n(C)c2=O)CC1`, the Ki in assay [1] was determined as 220 nM; in assay [2], 450 nM.

`Cn1c(=O)cnn(CCCCN2CCN(c3c(F)cccc3C#N)CC2)c1=O`: the inhibitory constant (Ki) in assay [1] is 4.8 nM; in assay [2] it was > 10000 nM.

For `COc1ccccc1N1CCN(CCCCn2ncc(=O)n(C)c2=O)CC1`, the Activity result in assay [3] is “Dose-dependent effect”. In addition, the Ratio Ki in the assay listed under Homo sapiens was determined as 45. Also, in assay [2], the Ki came to 6.75 nM.

As to `COc1ccc2cccc(N3CCN(CCCCCn4ncc(=O)n(C)c4=O)CC3)c2c1`, the inhibition constant Ki was 240 nM in assay [1] and > 10000 nM in assay [2].

In the case of `Cn1c(=O)cnn(CCCCN2CCN(c3cccc(O)c3)CC2)c1=O`, the values for the Ki in assay [1] and in assay [2] were 2.8 nM and > 10000 nM, respectively.

As for `Cn1c(=O)cnn(CCCCN2CCN(c3ccccn3)CC2)c1=O`, in assay [3], the Activity entry is “Dose-dependent effect”. Besides, the half-maximal effective concentration (EC50) in assay [4] is 0.08 nM. The figures for the Ki in assay [1] and in assay [2] were 1.1 nM and 262 nM, respectively. For the same compound, in assay [5], the Emax was found to be 85%.

With `Cn1c(=O)cnn(CCCCN2CCN(c3ccccc3)CC2)c1=O`, in assay [3], the Activity entry is “Dose-dependent effect”. Also, in assay [4], the EC50 was 0.3 nM. In addition, the values for the inhibition constant Ki in assay [1] and in assay [2] were 2.5 nM and 64 nM, respectively. The Ratio Ki in the assay filed under Homo sapiens was determined as 25. In addition, in assay [5], the Emax came to 93%.
